# Assay outcomes from PubChem.
# Cneo AK release: Cryptococcus neoformans lysis via adenylate kinase release; AID 651654; 0.2% of 360,000 active; C. neoformans lysis, adenylate kinase release luminescence, 4 h; normalised: neutral wells 0, clomiphene wells 100; lysis activity, % at 15 µM;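 active means mean lysis activity across replicates of at least 80%, whatever share of replicates individually reach that level; inactive means mean lysis activity below 80%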
#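 Material: C. neoformans cells | Amount: Yeast cell density of 5 × 10^6 cells/mL | Medium: Fresh YPD growth medium | Dosing: Single dose | Times: Static 4 h at 37 °C with compound, 1 h detection | Detection: AK luminescence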
# DAGLB inh: blocks human DAGLB lipase activity. Q8NCG7. HEK293T DAGLB membrane lysate, EnzChek fluorogenic substrate. inhibition, % at 5.17 µM. 0.059% of 340,000 active. AID 504411; in the data active means inhibition above about 34%;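 further: 0% = enzyme with vehicle and 100% = wells lacking enzyme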
# Target sequence (Q8NCG7 whole entry, looked up): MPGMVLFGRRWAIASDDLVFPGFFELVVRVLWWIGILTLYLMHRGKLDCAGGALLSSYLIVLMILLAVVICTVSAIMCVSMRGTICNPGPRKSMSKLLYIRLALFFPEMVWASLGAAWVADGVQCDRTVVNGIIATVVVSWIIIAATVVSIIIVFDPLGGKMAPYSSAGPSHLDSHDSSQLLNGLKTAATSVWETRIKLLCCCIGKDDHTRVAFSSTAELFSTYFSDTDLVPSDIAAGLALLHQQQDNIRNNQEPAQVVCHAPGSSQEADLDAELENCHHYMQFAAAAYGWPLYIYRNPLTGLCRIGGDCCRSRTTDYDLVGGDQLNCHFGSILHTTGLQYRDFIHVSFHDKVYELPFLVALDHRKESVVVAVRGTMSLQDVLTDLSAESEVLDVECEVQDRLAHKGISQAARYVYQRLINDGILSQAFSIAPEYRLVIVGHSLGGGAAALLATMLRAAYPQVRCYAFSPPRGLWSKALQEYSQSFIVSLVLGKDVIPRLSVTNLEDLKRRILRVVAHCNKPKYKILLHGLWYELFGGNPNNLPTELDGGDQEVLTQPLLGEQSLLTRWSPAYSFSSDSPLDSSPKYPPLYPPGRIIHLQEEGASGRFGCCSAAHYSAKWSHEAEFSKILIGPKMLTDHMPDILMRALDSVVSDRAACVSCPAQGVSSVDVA
# rRNA inh HTS: selective bacterial rRNA inhibition in E. coli; 1.6% of 350,000 active; E. coli WT GFP vs humanized-ribosome RFP mutants, fluorescence, 24 h; hits give low values; DMSO median 0, no signal -100; GFP signal change (wild-type ribosome), % (test concentration not listed);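 active means significant combined selectivity score with lowered wild-type GFP, culture density cut under 30%, mutant RFP and density less affected; inactive means any of these conditions unmet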
# SKN-1 block: blocks SKN-1 activity in C. elegans; C. elegans VP596 Pgst-4::GFP/RFP ratio, acrylamide-induced, 24 h; inhibition, % at 21.8 µM; 0.49% of 360,000 active;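 active means interference check ratio from 0.5 to 1.5 plus GFP to RFP signal ratio inhibition reaching or exceeding a fixed threshold, cut at about 30% in these data, passing the limit was not always enough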
# iPSC survival up: increases survival of single human iPS cells; hiPSC single-cell survival, ATPlite luminescence; 100% = ROCK inhibitor wells, 0% = DMSO; survival enhancement, % at 20 µM; 0.044% of 360,000 active; AID 602274; in the data active means survival enhancement above about 18%;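 further: cells exposed to compounds for 16 hours before the ATP read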
# MT1-MMP act inh: MT1-MMP (human) activation inhibition; HT1080 RFP-PRO-GFP cells, GFP/RFP ratio fluorescence, overnight; percent of plate control window, DMSO zero; P50281; GFP/RFP ratio change, % at 20 µM; 0.061% of 360,000 active;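 active means GFP/RFP ratio change of at least 30% with cell ATP level not reduced by more than half and red fluorescence within 50% of control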
#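 Compound: 20 µM single dose, 1% DMSO / System: HT1080 RFP-PRO-GFP cells / Controls: DMSO and RFP-L50D-GFP cell wells / Read-out basis: GFP/RFP fluorescence ratio / Schedule: overnight compound exposure at 37 °C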
# MT1-MMP act val: MT1-MMP (human) activation inhibition, single-concentration validation; shares compounds with MT1-MMP act inh; HT1080 RFP-PRO-GFP cells, GFP and RFP fluorescence ratio, overnight; inhibition, % at 20 µM; 10% of 200 active; AID 652235;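 active means inhibition of at least 50% in the primary cell screen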
# AID977621: wild-type E. coli growth inhibition versus H69 humanized strain – H69 mutant RFP, wild-type GFP, cherry-pick, dose response; 1,900 tested, under 10 active; fluorescence, 24 h; AID 977621; activity change, negative = inhibition at 50 µM; shares compounds with rRNA inh HTS;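 active means Wild-type ribosome reporter drop at least double the humanized mutant ribosome reporter drop, growth loss under a set limit; inconclusive means no clear call, values can overlap the other calls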;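 further: wild-type GFP and H69 mutant RFP strains grown together 50/50 in each well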
# AID977628: growth of wild-type and h24-humanized E. coli strains – h24 mutant RFP vs wild-type GFP, cherry-pick, dose response. E. coli WT GFP strain growth, fluorescence, 24 h. 1,900 tested, under 10 active. shares compounds with rRNA inh HTS. activity change, negative = inhibition at 50 µM. AID 977628;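 active means compound lowering the normal-ribosome reporter at least twice as much as the humanized-ribosome reporter, growth loss under a set limit; inconclusive means no clear call, values can overlap the other calls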;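 further: wild-type GFP and h24 humanized RFP strains co-cultured 1 to 1 per well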
# * = called active by the depositor; ? = inconclusive; / = no result shown. Sampled rows, rich in hits. Any-hit rate of the full collection: about 1.8%.
SMILES,Cneo AK release,DAGLB inh,rRNA inh HTS,SKN-1 block,iPSC survival up,MT1-MMP act inh,others
CCOc1ccccc1N(CC(=O)Nc1ccc(OC)cc1OC)S(=O)(=O)c1ccccc1,0,-6,0,15,0,4,
COc1ccc2c3c(n(C)c2c1)[C@H](CO)N(C(=O)Nc1ccc(F)cc1)CC31CCN(C)CC1,/,/,1,/,/,/,
Cn1c(=O)n(C)c2cc([N+](=O)[O-])c(N3CCN(C(=O)c4cccc(F)c4)CC3)cc21,/,4,-18*,5,0,3,AID977621=-12;AID977628=?
COc1ccc(C(=O)Nc2cc(C(=O)O)cc(C(=O)O)c2)cc1Cl,/,0,11,-3,-2,1,
Cc1cc2nc(SCC(=O)O)nc(C)c2cc1C,0,1,-17*,7,-2,1,AID977621=-16
CCN(c1ccccc1)S(=O)(=O)c1cccc(C(=O)NCC(c2cccs2)N(C)C)c1 (stereo not drawn),/,0,-24*,-5,0,2,AID977628=?
COc1ccc(NC(=O)Nc2cccc3c2O[C@@H](CN(C)S(=O)(=O)c2ccc(Cl)cc2)[C@H](C)CN([C@H](C)CO)C3=O)cc1,5,/,-4,/,/,/,AID977628=?
O=C(CCNC(=O)c1ccco1)Nc1cccc(Br)c1,/,0,-20*,10,1,-4,AID977621=-20;AID977628=?
Cc1ccc2c(c1)C(C)(C)[C@]1(C)NC(=O)CCN21,-6,-1,/,32,0,35*,MT1-MMP act val=5
O=C(O)C[C@H]1C=C[C@@H](NC(=O)CCN2CCCCC2)[C@@H](CO)O1,/,/,5,/,/,/,
C[C@H]1CN([C@@H](C)CO)C(=O)c2cc(NC(=O)Nc3ccccc3)ccc2O[C@H]1CN(C)Cc1ccc(Cl)c(Cl)c1,/,/,0,/,/,/,
O=C(CC(c1ccccc1)c1cc(Br)ccc1O)N1CCCC1 (stereo not drawn),/,-3,-20*,0,-1,-2,AID977628=?
CC1=NN(c2ccccc2)C(=O)/C1=C/C=C/c1ccc(N(C)C)cc1,/,17,3,19,-1,55*,MT1-MMP act val=46
COCc1cn(CC[C@@H]2CC[C@H](NC(=O)Nc3ccc(OC)cc3)[C@@H](CO)O2)nn1,6,/,3,/,/,/,
COc1cc(OC)cc(C(=O)Nc2ccc(-c3nc4ccccc4o3)cc2)c1,-4,-4,/,-1,1,31*,MT1-MMP act val=17
Cc1cc(C(=O)COC(=O)c2ccc[nH]c2=O)c(C)n1-c1ccccc1F,/,-2,1,16,-1,-5,
CN1C(=O)/C(=C\c2cc(N=Nc3ccccc3)ccc2O)SC1=S,0,4,/,4,4,32*,MT1-MMP act val=83*
COC(=O)c1ccc(NC(=O)c2ccc(OC(C)=O)c(OC)c2)cc1,-2,-2,-5,-3,0,4,
Nc1ccc(N2CCCCC2)cc1N1CCCCC1,/,4,/,-19,-5,47*,MT1-MMP act val=0
COc1cccc(NC(=S)NCc2ccc3c(c2)cc(C)n3C)c1,/,12,5,35,-2,38*,MT1-MMP act val=10
CC(=O)Nc1cccc(OCCCOc2cccc([N+](=O)[O-])c2)c1,/,-2,-5.5*,18,3,0,AID977621=-11;AID977628=-8.9
C[C@H]1CN([C@@H](C)CO)C(=O)c2cc(C3=CCCCC3)cnc2O[C@H]1CN(C)C(=O)Cc1cccnc1,0,/,-4,/,/,/,
CCOC(=O)c1ccc(NC(=O)COc2ccc(CNCCO)cc2OCC)cc1,/,0,-24*,5,-1,0,AID977621=-11;AID977628=-4.7
CC(=O)N1CC2(C1)[C@H](c1ccccc1)[C@@H](CO)N2CC1CCOCC1,/,/,-1,/,/,/,
CCCC(=O)Nc1sc2c(c1C(=O)Nc1ccccn1)CCCC2,-1,-10,-30*,13,0,-3,AID977621=-18;AID977628=-16
SMILES,Cneo AK release,DAGLB inh,rRNA inh HTS,SKN-1 block,iPSC survival up,MT1-MMP act inh,others
CC(=O)Nc1ccc(S(=O)(=O)NCc2ccc3[nH]c(C)cc3c2)cc1,0,5,-3,21,2,31*,MT1-MMP act val=17
C[N+]1=C(/C=C/Nc2ccccc2Cl)C(C)(C)c2ccccc21,0,-1,/,53,2,52*,MT1-MMP act val=15
COC(=O)CCC(=O)OC1(C)C(=O)C2=CN(CC3CC3)C(c3ccc(OC)cc3)=CC2=C(Br)C1=O (stereo not drawn),0,3,/,24,4,30*,MT1-MMP act val=15
CO[C@H]1CC[C@H]2CCOc3c(C#N)cccc3C(=O)N(C)C[C@H](c3ccccc3)CC(=O)N(C)C[C@@H]1O2,27,/,3,/,/,/,
C[C@@H]1CN([C@H](C)CO)C(=O)c2cccc(NS(=O)(=O)c3ccccc3)c2O[C@@H]1CN(C)C(=O)Nc1cccc2ccccc12,44,/,7,/,/,/,
O=C(Nc1ccccc1)N1CC(=O)N2[C@H](CO)[C@H](c3ccc(C#Cc4cccnc4)cc3)[C@@H]2C1,/,/,-1,/,/,/,
COc1ccc(NC(=O)CSc2nnc(Cc3ccccc3)o2)c(OC)c1,2,0,-24*,11,0,-6,AID977621=-23;AID977628=-20
O=C(c1ccncc1)N1C[C@H]2[C@@H](c3ccccc31)[C@H](CO)N2C(=O)c1ccccc1F,46,/,5,/,/,/,
Cc1c(C)n(C)c2ccc(C(=O)NCCc3ccco3)cc12,1,1,-11,79,0,33*,MT1-MMP act val=4
NS(=O)(=O)c1cccc(NC(=O)COc2ncnc3c2cnn3-c2ccccc2)c1,/,0,-20*,-9,0,-3,AID977621=?
COc1ccc(CCC(=O)NNC(=O)c2ccc(F)cc2)cc1,-1,1,10,4,0,3,
O=C(COC(=O)c1ccccc1O)NCCC1=CCCCC1,/,-9,-22*,-5,2,-2,AID977621=-14;AID977628=?
COCC(=O)Nc1ccc2c(c1)[C@H]1C[C@@H](CC(=O)NC3CCCC3)O[C@H](CO)[C@H]1O2,6,/,1,/,/,/,
C[C@@H]1CN([C@H](C)CO)C(=O)c2cc(NC(=O)Cc3ccccc3)ccc2O[C@@H]1CN(C)C(=O)Nc1ccccc1,-1,/,3,/,/,/,
Cc1noc(C)c1NC(=O)Nc1ccc2c(c1)C(=O)N([C@H](C)CO)C[C@@H](C)[C@H](CN(C)C(=O)Nc1ccc3c(c1)OCO3)OCCCC[C@@H](C)O2,8,/,-2,/,/,/,AID977621=-8.3;AID977628=?
CCN(C(=O)COC(=O)c1n[nH]c2ccccc12)C1CCS(=O)(=O)C1 (stereo not drawn),1,0,11,-5,0,4,
